pIC50, pKi: −log10 of the molar value. The source made the active and inactive calls. The calls are words filed in the database; no cut-off is given here.
What was measured:
[1] = biological target: Induced myeloid leukemia cell differentiation protein Mcl-1 (Homo sapiens, UniProt Q07820); assay: Inhibition of human Mcl-1 protein by fluorescence polarization assay
Summary of the method: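 Mcl-1 binding by fluorescence-polarization competition assay; Ki values.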

MDA-MB-231 [2] = assay: Growth inhibition of human MDA-MB-231 2LMP cells after 4 days by WST-8 based assay; type: functional, cell-based; details: MDA-MB-231, 96 h
Summary of the method: (§1)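 Cells grown with compound for 4 days, then cell growth read by WST-based assay; IC50 values. Both lines express high levels of Bcl-2, Bcl-xL and Mcl-1.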

[3] = biological target: Apoptosis regulator Bcl-2 (Homo sapiens, UniProt P10415); assay: Inhibition of human Bcl-2 protein by ELISA
Chain of Apoptosis regulator Bcl-2 (P10415 whole entry): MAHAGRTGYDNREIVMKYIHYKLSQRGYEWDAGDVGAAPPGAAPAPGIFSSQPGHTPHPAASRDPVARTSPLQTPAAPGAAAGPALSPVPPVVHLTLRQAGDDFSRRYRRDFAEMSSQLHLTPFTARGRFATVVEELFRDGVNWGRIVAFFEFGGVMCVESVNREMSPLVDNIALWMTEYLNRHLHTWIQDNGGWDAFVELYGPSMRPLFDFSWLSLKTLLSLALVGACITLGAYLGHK
Summary of the method: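 ELISA competitive binding to Bcl-2 using a biotinylated Bim peptide as competitor; IC50 values.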

PC-3 [4] = assay: Growth inhibition of human PC3 cells after 4 days by WST-8 based assay; type: functional, cell-based; details: PC-3, 96 h; summary of the method: as §1
MDA-MB-231 [5] = assay: Induction of apoptosis in human MDA-MB-231 2LMP cells by annexin-5/propidium iodide assay; type: functional, cell-based
Summary of the method: (§2)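 Four-day exposure, then apoptosis measured by annexin-V/propidium iodide staining and flow cytometry.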

PC-3 [6] = assay: Induction of apoptosis in human PC3 cells assessed as Cell viability after 4 days by trypan blue exclusion assay; type: functional, cell-based
MDA-MB-231 [7] = assay: Induction of apoptosis in human MDA-MB-231 2LMP cells assessed as cell viability by trypan blue exclusion assay; type: functional, cell-based; details: TDE = time-dependent effect
PC-3 [8] = assay: Induction of apoptosis in human PC3 cells assessed as cell viability by trypan blue exclusion assay; type: functional, cell-based; details: TDE = time-dependent effect
MDA-MB-231 [9] = assay: Induction of apoptosis in human MDA-MB-231 2LMP cells assessed as cell viability at 1 uM after 4 days by trypan blue exclusion assay; type: functional; details: MDA-MB-231, 96 h, read-out: Activity
Summary of the method: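 Cell death scored by trypan blue exclusion after 4 days of exposure at 0.3, 1 and 3 µM; percentage of dead cells reported with ± error.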

PC-3 [10] = assay: Induction of apoptosis in human PC3 cells by annexin-5/propidium iodide assay; type: functional, cell-based; summary of the method: as §2

Chain of Induced myeloid leukemia cell differentiation protein Mcl-1 (Q07820 whole entry): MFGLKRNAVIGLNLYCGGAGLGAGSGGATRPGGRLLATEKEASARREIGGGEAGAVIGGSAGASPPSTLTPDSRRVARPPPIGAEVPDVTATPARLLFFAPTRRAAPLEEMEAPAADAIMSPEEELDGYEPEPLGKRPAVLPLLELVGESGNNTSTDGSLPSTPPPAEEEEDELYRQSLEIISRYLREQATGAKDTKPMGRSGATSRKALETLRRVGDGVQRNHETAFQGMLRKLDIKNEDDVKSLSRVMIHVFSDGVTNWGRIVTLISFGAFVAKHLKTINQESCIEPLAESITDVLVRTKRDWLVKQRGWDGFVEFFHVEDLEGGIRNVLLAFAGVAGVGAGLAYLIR

CC(C)c1cc(C(=O)c2ccc(Oc3ccccc3)cc2)c(O)c(O)c1O
pIC50 [1]: 5.51
pKi [1]: 6.42
pIC50 (MDA-MB-231 [2]): 4.89
pIC50 [3]: 5.47
pIC50 (PC-3 [4]): 4.91

O=C(c1ccc(Oc2ccccc2)cc1)c1cc(C(=O)c2nc3ccccc3s2)c(O)c(O)c1O
pIC50 [1]: 6.51
pKi [1]: 7.43
pIC50 (MDA-MB-231 [2]): 6.92
pIC50 [3]: 6.77
Activity (MDA-MB-231 [5]): Active
Activity (PC-3 [6]): Dose-dependent effect
Activity (MDA-MB-231 [7]): tde
Activity (PC-3 [8]): tde
viability at 1 µM (MDA-MB-231 [9]): 58%
pIC50 (PC-3 [4]): 6.59
Activity (PC-3 [10]): Active

O=C(c1ccc(Oc2ccccc2)cc1)c1cc(C(=O)c2cccc3ccccc23)c(O)c(O)c1O
pIC50 [1]: 5.92
pKi [1]: 6.82
pIC50 (MDA-MB-231 [2]): 6.54
pIC50 [3]: 6.54
pIC50 (PC-3 [4]): 6.26

Cc1cc2c(C(C)C)c(O)c(O)c(C=O)c2c(O)c1-c1c(C)cc2c(C(C)C)c(O)c(O)c(C=O)c2c1O [GOSSYPOL]
pIC50 (MDA-MB-231 [2]): 5.43
pIC50 (PC-3 [4]): 5.60

CC(C)c1cc(C(=O)c2ccccc2)c(O)c(O)c1O
pIC50 [1]: 4.44
pKi [1]: 5.34
pIC50 (MDA-MB-231 [2]): 4.51
pIC50 [3]: 4.38
pIC50 (PC-3 [4]): 4.41

CC(C)C(=O)c1cc(C(=O)c2ccc(Oc3ccccc3)cc2)c(O)c(O)c1O
pIC50 [1]: 5.57
pKi [1]: 6.47
pIC50 (MDA-MB-231 [2]): 5.35
pIC50 [3]: 5.59
pIC50 (PC-3 [4]): 5.24

Reference: ChEMBL document CHEMBL1141593, “Acylpyrogallols as inhibitors of antiapoptotic Bcl-2 proteins” (J Med Chem, 2008)
